Assay results from ChEMBL document CHEMBL4689842, “EUbOPEN Chemogenomics Library wave 1” (2021).

Tested on: U2OS
Assay: Multiplex assay against U2OS
Format: toxicity, cell-based
Settings: human
Procedure, shortened: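 Values for tubulin, mitochondrial-mass and membrane-permeability phenotypes are per cents of cells with healthy nuclei. These cells were identified by CellPathfinder machine-learning gating of live cells that had been stained at seeding with Hoechst33342, BioTracker Green Microtubule Cytoskeleton Dye, MitoTracker Red and Annexin V Alexa Fluor 680 and imaged on a CQ1 microscope at 37°C and 5% CO2 after compound addition. The gating first set Hoechst high-intensity objects apart from normal cells, then split normal cells into healthy, pyknosed or fragmented nuclei, and pyknosed cells into mitotic or apoptotic.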

[1] = 12 h, 1 µM, compound concentration 1 uM, replicate 1
[2] = 12 h, 1 µM, compound concentration 1 uM, replicate 2
[3] = 12 h, 10 µM, compound concentration 10 uM, replicate 1
[4] = 12 h, 10 µM, compound concentration 10 uM, replicate 2
[5] = 24 h, 1 µM, compound concentration 1 uM, replicate 1
[6] = 24 h, 1 µM, compound concentration 1 uM, replicate 2
[7] = 24 h, 10 µM, compound concentration 10 uM, replicate 1
[8] = 24 h, 10 µM, compound concentration 10 uM, replicate 2
[9] = 48 h, 1 µM, compound concentration 1 uM, replicate 1
[10] = 48 h, 1 µM, compound concentration 1 uM, replicate 2
[11] = 48 h, 10 µM, compound concentration 10 uM, replicate 1
[12] = 48 h, 10 µM, compound concentration 10 uM, replicate 2

SMILES: CNC(=O)Nc1ccc(-c2nc(N3CC4CCC(C3)O4)c3cnn(C4CCC5(CC4)OCCO5)c3n2)cc1
- Population Apoptotic (%) [1]: 22%
- Population Fragmented Nuclei (%) [1]: 24%
- Population Healthy Nuclei (%) [1]: 59%
- Population Hoechst High Intensity Objects (%) [1]: 13%
- Population Membrane Permeable-Phenotype (%) [1]: 5%
- Population Mitochondria Different-Phenotype (%) [1]: 11%
- Population Mitotic Cells (%) [1]: 77%
- Population Normal (%) [1]: 86%
- Population Pyknosed Nuclei (%) [1]: 15%
- Population Tubulin-Different-Phenotype (%) [1]: 26%
- Total Cell Count [1]: 90
- Population Apoptotic (%) [2]: 0%
- Population Fragmented Nuclei (%) [2]: 28%
- Population Healthy Nuclei (%) [2]: 55%
- Population Hoechst High Intensity Objects (%) [2]: 10%
- Population Mitochondria Different-Phenotype (%) [2]: 13%
- Population Mitotic Cells (%) [2]: 100%
- Population Normal (%) [2]: 89%
- Population Pyknosed Nuclei (%) [2]: 16%
- Population Tubulin-Different-Phenotype (%) [2]: 18%
- Total Cell Count [2]: 54
- Population Apoptotic (%) [3]: 40%
- Population Fragmented Nuclei (%) [3]: 26%
- Population Healthy Nuclei (%) [3]: 31%
- Population Hoechst High Intensity Objects (%) [3]: 13%
- Population Membrane Permeable-Phenotype (%) [3]: 11%
- Population Mitochondria Different-Phenotype (%) [3]: 88%
- Population Mitotic Cells (%) [3]: 59%
- Population Normal (%) [3]: 87%
- Population Pyknosed Nuclei (%) [3]: 42%
- Population Tubulin-Different-Phenotype (%) [3]: 96%
- Total Cell Count [3]: 66
- Population Apoptotic (%) [4]: 25%
- Population Fragmented Nuclei (%) [4]: 13%
- Population Healthy Nuclei (%) [4]: 54%
- Population Hoechst High Intensity Objects (%) [4]: 6%
- Population Membrane Permeable-Phenotype (%) [4]: 36%
- Population Mitochondria Different-Phenotype (%) [4]: 75%
- Population Mitotic Cells (%) [4]: 75%
- Population Normal (%) [4]: 93%
- Population Pyknosed Nuclei (%) [4]: 32%
- Total Cell Count [4]: 107
- Population Apoptotic (%) [5]: 30%
- Population Fragmented Nuclei (%) [5]: 28%
- Population Healthy Nuclei (%) [5]: 52%
- Population Hoechst High Intensity Objects (%) [5]: 19%
- Population Membrane Permeable-Phenotype (%) [5]: 0%
- Population Mitochondria Different-Phenotype (%) [5]: 14%
- Population Mitotic Cells (%) [5]: 70%
- Population Normal (%) [5]: 80%
- Population Pyknosed Nuclei (%) [5]: 18%
- Population Tubulin-Different-Phenotype (%) [5]: 14%
- Total Cell Count [5]: 98
- Population Apoptotic (%) [6]: 25%
- Population Fragmented Nuclei (%) [6]: 19%
- Population Healthy Nuclei (%) [6]: 64%
- Population Hoechst High Intensity Objects (%) [6]: 18%
- Population Membrane Permeable-Phenotype (%) [6]: 8%
- Population Mitochondria Different-Phenotype (%) [6]: 6%
- Population Mitotic Cells (%) [6]: 75%
- Population Normal (%) [6]: 81%
- Population Pyknosed Nuclei (%) [6]: 16%
- Population Tubulin-Different-Phenotype (%) [6]: 23%
- Total Cell Count [6]: 55
- Population Apoptotic (%) [7]: 51%
- Population Fragmented Nuclei (%) [7]: 25%
- Population Healthy Nuclei (%) [7]: 35%
- Population Hoechst High Intensity Objects (%) [7]: 10%
- Population Membrane Permeable-Phenotype (%) [7]: 10%
- Population Mitochondria Different-Phenotype (%) [7]: 89%
- Population Mitotic Cells (%) [7]: 48%
- Population Normal (%) [7]: 90%
- Population Pyknosed Nuclei (%) [7]: 38%
- Population Tubulin-Different-Phenotype (%) [7]: 93%
- Total Cell Count [7]: 66
- Population Apoptotic (%) [8]: 41%
- Population Fragmented Nuclei (%) [8]: 8%
- Population Healthy Nuclei (%) [8]: 42%
- Population Hoechst High Intensity Objects (%) [8]: 6%
- Population Membrane Permeable-Phenotype (%) [8]: 44%
- Population Mitochondria Different-Phenotype (%) [8]: 84%
- Population Mitotic Cells (%) [8]: 58%
- Population Normal (%) [8]: 93%
- Population Pyknosed Nuclei (%) [8]: 49%
- Population Tubulin-Different-Phenotype (%) [8]: 96%
- Total Cell Count [8]: 90
- Population Apoptotic (%) [9]: 50%
- Population Fragmented Nuclei (%) [9]: 39%
- Population Healthy Nuclei (%) [9]: 49%
- Population Hoechst High Intensity Objects (%) [9]: 18%
- Population Membrane Permeable-Phenotype (%) [9]: 3%
- Population Mitochondria Different-Phenotype (%) [9]: 7%
- Population Mitotic Cells (%) [9]: 50%
- Population Normal (%) [9]: 81%
- Population Pyknosed Nuclei (%) [9]: 11%
- Population Tubulin-Different-Phenotype (%) [9]: 19%
- Total Cell Count [9]: 93
- Population Apoptotic (%) [10]: 36%
- Population Fragmented Nuclei (%) [10]: 14%
- Population Healthy Nuclei (%) [10]: 55%
- Population Hoechst High Intensity Objects (%) [10]: 14%
- Population Membrane Permeable-Phenotype (%) [10]: 5%
- Population Mitochondria Different-Phenotype (%) [10]: 14%
- Population Mitotic Cells (%) [10]: 63%
- Population Normal (%) [10]: 85%
- Population Pyknosed Nuclei (%) [10]: 30%
- Population Tubulin-Different-Phenotype (%) [10]: 37%
- Total Cell Count [10]: 56
- Population Apoptotic (%) [11]: 64%
- Population Fragmented Nuclei (%) [11]: 29%
- Population Healthy Nuclei (%) [11]: 23%
- Population Hoechst High Intensity Objects (%) [11]: 12%
- Population Membrane Permeable-Phenotype (%) [11]: 26%
- Population Mitochondria Different-Phenotype (%) [11]: 94%
- Population Mitotic Cells (%) [11]: 35%
- Population Normal (%) [11]: 87%
- Population Pyknosed Nuclei (%) [11]: 47%
- Population Tubulin-Different-Phenotype (%) [11]: 94%
- Total Cell Count [11]: 65
- Population Apoptotic (%) [12]: 43%
- Population Fragmented Nuclei (%) [12]: 11%
- Population Healthy Nuclei (%) [12]: 29%
- Population Hoechst High Intensity Objects (%) [12]: 16%
- Population Membrane Permeable-Phenotype (%) [12]: 40%
- Population Mitochondria Different-Phenotype (%) [12]: 80%
- Population Mitotic Cells (%) [12]: 56%
- Population Normal (%) [12]: 83%
- Population Pyknosed Nuclei (%) [12]: 58%
- Population Tubulin-Different-Phenotype (%) [12]: 93%
- Total Cell Count [12]: 74
